Measured values collected from several papers.
Protocols differ between the studies behind these lines. pKd: −log10 of the molar value.
PIK3C2B: Phosphatidylinositol 4-phosphate 3-kinase C2 domain-containing subunit beta (PIK3C2B, Homo sapiens, UniProt O00750)
UCK1: UCK1 (Homo sapiens, UniProt Q9HA47)
Nectin-4: Nectin-4 (Homo sapiens, UniProt Q96NY8)

Cc1cnc(-c2ccc(-c3ccc(NC(=O)Nc4c(F)cc(F)cc4F)cc3F)c3c2C(=O)NC3)[nH]1  pKd (Aurora kinase B (AURKB, Homo sapiens, UniProt Q96GD4); binding, competition with immobilised ligand): 8.51
Cc1cc(Nc2cc3ncccc3c(N[C@@H]3C[C@H]4CC[C@@H](C3)N4CCC#N)n2)n[nH]1  pKd (Mitogen-activated protein kinase kinase kinase 3 (MAP3K3, Homo sapiens, UniProt Q99759); binding, competition with immobilised ligand): 7.00
CC(=O)N[C@H](C(=O)N1C[C@H](O)C[C@H]1C(=O)NCc1ccc(-c2scnc2C)cc1)C(C)(C)SCCCCCCNC(=O)C[C@@H]1N=C(c2ccc(Cl)cc2)c2c(sc(C)c2C)-n2c(C)nnc21  pKd (Bromodomain-containing protein 3, BD2 (BRD3, Homo sapiens, UniProt Q15059); binding, ITC): 7.41
NC(=O)c1ncn([C@@H]2O[C@H](COP(=O)(O)O)[C@@H](O)[C@H]2O)c1N  pKd (Adenylosuccinate lyase (ADSL, Homo sapiens, UniProt P30566, R303C); binding, ITC): 3.91
CCC(=O)N1CCC(C(=O)NCC(=O)N2CCN(c3nc(-c4cnc(N)nc4C(F)F)nc(N4CCOCC4)n3)CC2)CC1  pKd (PIK3C2B; binding, competition with immobilised ligand): 7.07
NC(=O)C1=CN([C@@H]2O[C@H](COP(=O)(O)OP(=O)(O)OC[C@H]3O[C@@H](n4cnc5c(N)ncnc54)[C@H](OP(=O)(O)O)[C@@H]3O)[C@@H](O)[C@H]2O)C=CC1  pKd (ZMO1885 (Zymomonas mobilis, UniProt Q5NLA1, Y343W); binding): 3.15
Nc1ncnc2c1ncn2[C@@H]1O[C@H](COP(=O)(O)O)[C@@H](O)[C@H]1O  pKd (Adenylosuccinate lyase (ADSL, Homo sapiens, UniProt P30566); binding, ITC): 4.27
O=c1ccn([C@@H]2O[C@H](CO)[C@@H](O)[C@H]2O)c(=O)[nH]1  pKd (UCK1; binding, fluorescence): 7.25
CCCC[C@@H]1NC(=O)[C@H](Cc2ccc(O)cc2)NC(=O)[C@@H]2CCCN2C(=O)[C@H](CCC(=O)O)NC(=O)[C@H](C)NC(=O)[C@H](Cc2ccccc2)NC(=O)[C@@H]2CSCCC(=O)N3CN(CN(C3)C(=O)CCSC[C@H](NC(C)=O)C(=O)N[C@@H](CC(C)(C)C)C(=O)N3CCC[C@H]3C(=O)N[C@@H](CCC(=O)O)C(=O)N[C@H](CCCCNC(=O)CCc3cn(CCOCCOCCOCCN(CCOCCOCCOCCC(=O)N[C@H]4CSCCC(=O)N5CN6CN(C5)C(=O)CCSC[C@H](NC(=O)[C@@H](CC(=O)O)NC(=O)[C@H](Cc5cccc7ccccc57)NC(=O)[C@@H]5CCCN5C4=O)C(=O)N[C@@H](CCSC)C(=O)N[C@@H](CCCCNC(=N)N)C(=O)N[C@@H](CC(=O)O)C(=O)N[C@@H](Cc4c[nH]c5ccccc45)C(=O)N[C@@H](CO)C(=O)N[C@@H]([C@@H](C)O)C(=O)N4CCC[C@H]4C(=O)N4C[C@H](O)C[C@H]4C(=O)N[C@@H](Cc4c[nH]c5ccccc45)C(=O)N[C@H](C(N)=O)CSCCC6=O)CCOCCOCCOCCn4cc(CCC(=O)NCCCC[C@H]5NC(=O)[C@H](CCC(=O)O)NC(=O)[C@@H]6CCCN6C(=O)[C@H](CC(C)(C)C)NC(=O)[C@@H](NC(C)=O)CSCCC(=O)N6CN7CN(C6)C(=O)CCSC[C@H](NC(=O)[C@H](Cc6ccc(O)cc6)NC(=O)[C@@H]6CCCN6C5=O)C(=O)N[C@@H](Cc5ccccc5)C(=O)N[C@@H](C)C(=O)N[C@@H](CCC(=O)O)C(=O)N5CCC[C@H]5C(=O)N[C@@H](Cc5ccc(O)cc5)C(=O)N[C@@H](CCCC)C(=O)N[C@H](C(N)=O)CSCCC7=O)nn4)nn3)C(=O)N3CCC[C@H]3C(=O)N[C@@H](Cc3ccc(O)cc3)C(=O)N2)C(=O)CCSC[C@@H](C(N)=O)NC1=O  pKd (Nectin-4; binding, SPR): 8.57
C=CC(=O)N1CCC(C(=O)NCC(=O)N2CCN(c3nc(-c4cnc(N)nc4C(F)F)nc(N4CCOCC4)n3)CC2)CC1  pKd (PIK3C2B; binding, competition with immobilised ligand): 7.09
CCCCCC(C)=O  pKd (Or85b (Drosophila melanogaster, UniProt Q9VHQ7); binding, MST): ~6.10
Cc1cc2nc3c(=O)[nH]c(=O)nc-3n(C[C@H](O)[C@H](O)[C@H](O)COP(=O)(O)OP(=O)(O)OC[C@H]3O[C@@H](n4cnc5c(N)ncnc54)[C@H](O)[C@@H]3O)c2cc1C  pKd (Heterogeneous nuclear ribonucleoprotein U-like protein 1 (HNRNPUL1, Homo sapiens, UniProt Q9BUJ2); binding; lysate): 7.96
CCN(CC)c1ccc2cc(C(=O)NCCNC(=O)c3ccc(-c4cc(-c5ccc(C#N)cc5)nc(-c5ccco5)c4)cc3)c(=O)oc2c1  pKd (Myc proto-oncogene protein (MYC, Homo sapiens, UniProt P01106); binding, SPR): 6.82
Cc1nc(NC(=O)N2CCC[C@H]2C(N)=O)sc1-c1ccnc(C(C)(C)C(F)(F)F)c1  pKd (PIK3C2B; binding, competition with immobilised ligand): 6.50
[N-]=[N+]=N[C@@H]1[C@H](O)[C@@H](CO)O[C@H]1n1ccc(=O)[nH]c1=O  pKd (UCK1; binding, fluorescence): 6.74
CCCC[C@@H]1NC(=O)[C@H](Cc2ccc(O)cc2)NC(=O)[C@@H]2CCCN2C(=O)[C@H](CC(=O)O)NC(=O)[C@H](C)NC(=O)[C@H](Cc2ccccc2)NC(=O)[C@@H]2CSCCC(=O)N3CN(CN(C3)C(=O)CCSC[C@@H](C(=O)N[C@@H](CNC(=O)Cn3cc(CCC(=O)NCCC(=O)N(C)CC(=O)N(C)CC(=O)N(C)CC(=O)N(C)CC(=O)N(C)CC(=O)N(C)CC(=O)N(C)CC(=O)N(C)CC(=O)N(C)CC(=O)N(C)CC(=O)N[C@H]4CSCCC(=O)N5CN6CN(C5)C(=O)CCSC[C@H](NC(=O)[C@@H](CC(=O)O)NC(=O)[C@H](Cc5cccc7ccccc57)NC(=O)[C@@H]5CCCN5C4=O)C(=O)N[C@@H](CCSC)C(=O)N[C@@H](CCCCNC(=N)N)C(=O)N[C@@H](CC(=O)O)C(=O)N[C@@H](Cc4c[nH]c5ccccc45)C(=O)N[C@@H](CO)C(=O)N[C@@H]([C@@H](C)O)C(=O)N4CCC[C@H]4C(=O)N4C[C@H](O)C[C@H]4C(=O)N[C@@H](Cc4c[nH]c5ccccc45)C(=O)N[C@H](C(N)=O)CSCCC6=O)nn3)C(N)=O)NC1=O)C(=O)CCSC[C@H](NC(C)=O)C(=O)N[C@@H](CC(C)(C)C)C(=O)N1CCC[C@H]1C(=O)N[C@@H](CCC(=O)O)C(=O)N[C@H](C)C(=O)N1CCC[C@H]1C(=O)N[C@@H](Cc1ccc(O)cc1)C(=O)N2  pKd (Nectin-4; binding, SPR): 8.59
O=C(CCCCCCC(=O)Nc1ccc([C@H]2O[C@@H](CSc3nc(-c4ccccc4)c(-c4ccccc4)o3)C[C@@H](c3ccc(CO)cc3)O2)cc1)NO  pKd (Histone deacetylase 2 (HDAC2, Homo sapiens, UniProt Q92769); cell-free assay): < 4.52
